Compound activity as filed in PubChem BioAssay.
Rows were chosen to be rich in hits. Some 2.4% of all compounds tested hit in one or more screens of this group.
S1P4 agonist: activates the human S1P4 receptor; O95977; S1P4-expressing cell line, agonist reporter assay; activation, % at 4.98 µM; hit rate 0.35% among 220,000; AID 1509; in the data active = activation above about 11%;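 note: 0% = DMSO vehicle and 100% = reference agonist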
NPY-Y2 PAM-ag: potentiators or agonists of human neuropeptide Y receptor Y2. P49146. cells expressing NPY-Y2, potentiator/agonist read-out. activation, % at 3.6 µM. hit rate 0.45% among 220,000; in the data active = activation above about 27%;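 note: cells stimulated with NPY near EC25 plus isoproterenol at EC100; 0% = vehicle plus submaximal agonist and 100% = vehicle plus saturating agonist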
Target sequence (P49146 whole entry, looked up): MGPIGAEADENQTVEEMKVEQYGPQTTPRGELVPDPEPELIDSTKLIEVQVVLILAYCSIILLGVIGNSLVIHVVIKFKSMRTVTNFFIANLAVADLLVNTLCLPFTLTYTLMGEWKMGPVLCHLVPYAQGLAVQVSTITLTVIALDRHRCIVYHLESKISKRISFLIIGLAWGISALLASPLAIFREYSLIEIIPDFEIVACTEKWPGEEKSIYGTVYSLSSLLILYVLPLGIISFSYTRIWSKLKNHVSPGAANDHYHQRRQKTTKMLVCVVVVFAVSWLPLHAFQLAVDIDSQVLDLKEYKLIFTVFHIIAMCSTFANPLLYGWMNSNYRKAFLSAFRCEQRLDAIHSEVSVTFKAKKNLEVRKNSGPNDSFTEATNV
NPY Y2 blocker: NPY-Y2 (human) receptor antagonism. P49146. NPY-Y2 expressing cells, antagonist mode. inhibition, % at 2.7 µM. hit rate 0.99% among 140,000;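 note: 0% = vehicle with agonist challenge and 100% = reference antagonist with challenge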
NPY1 pot ag: potentiators or agonists of human neuropeptide Y receptor Y1; NPY-Y1 expressing cells, potentiator/agonist activation; activation, % at 3.6 µM; hit rate 0.37% among 220,000; in the data active = activation above about 33%, passing the limit was not always enough;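 note: cells stimulated with NPY at EC10 then isoproterenol at EC100; 0% = low agonist plus stimulus and 100% = saturating agonist plus stimulus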
NPY Y1 blocker: blocks the human neuropeptide Y Y1 receptor; P25929; hit rate 1% among 200,000; HEK293-CNG Y1 cells, membrane potential fluorescence; NPY at EC95, then isoproterenol; inhibition, % at 3.6 µM; AID 1040;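 active = inhibition above the campaign mean inhibition of all tested compounds plus 3 SD, cut at about 20% in these data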;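 note: 0% = DMSO wells given NPY plus isoproterenol and 100% = isoproterenol alone without NPY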
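Benchmarks – high control isoproterenol alone, low control NPY with isoproterenol · Material – HEK293 Y1/CNG channel cell line · Times – dye 3 h, compound 60 min room temperature, stimulation 45 min · Probe or stimulus – NPY (25 nM), isoproterenol (1 µM), Ro 20-1724 (25 µM) · Evaluation – % inhibition of NPY effect · Signal – fluorescence, membrane potential probe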
S1P4 antagonist: human S1P4 receptor antagonism. O95977. S1P4-expressing cells, antagonist mode, reporter read-out. inhibition, % at 4.98 µM. hit rate 0.26% among 220,000; in the data active = inhibition above about 29%;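 note: 0% = wells stimulated with agonist and 100% = vehicle wells without agonist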
NPY-Y1 ant conf: human NPY-Y1 antagonism, confirmation; HEK293-CNG NPY-Y1, membrane potential fluorescence, cAMP; NPY challenge against isoproterenol-raised cAMP; hit rate 21% among 1,200; shares compounds with NPY Y1 blocker; AID 1254; inhibition, % at 3.6 µM; in the data active = inhibition above about 20%;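 note: 0% = vehicle with agonist plus stimulus and 100% = stimulus alone without agonist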
NPY-Y2 antag ct: antagonizes human NPY-Y2, counter-screen to NPY-Y1 antagonists. inhibition, % at 3.6 µM. AID 1255. HEK293 NPY-Y2 CNG membrane potential fluorescence, antagonism; cells given NPY, then isoproterenol. shares compounds with NPY Y1 blocker. hit rate 28% among 1,200;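 note: 0% = DMSO with agonist challenge and 100% = reference antagonist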
* hit, by the source's call; nt = no result shown; ! = not confirmed by another sample. Cut-off read from the data, not from the text of the source, unless noted: active = inhibition above about 17%; inactive = the rest.

SMILES	S1P4 agonist	NPY-Y2 PAM-ag	NPY Y2 blocker	NPY1 pot ag	NPY Y1 blocker	S1P4 antagonist	NPY-Y1 ant conf	NPY-Y2 antag ct
O=C(CN1C(=O)C2CCCCC2C1=O)N1CCN(c2ccc(F)cc2)CC1 (configuration not stated)	-2.7	-3.4	nt	3.7	-2.9	-18.2	nt	nt
CC(Sc1nnc(-c2cccs2)n1Cc1ccccc1)C(=O)NCc1ccc2c(c1)OCO2 (configuration not stated)	-0.5	8.7	14.6	3.4	24.0*	2.3	6.8	7.3
CCCNC(=O)C/C(C)=N/NC(=O)C(=O)Nc1ccccn1	0.7	-5.6	nt	3.0	2.9	-5.9	nt	nt
Cc1ccccc1Oc1cc(NC(=O)Cn2cnc([N+](=O)[O-])c2)cc([N+](=O)[O-])c1	1.3	16.2	nt	32.0	25.2*	1.8	-4.8	-5.2
Cc1ccc(-c2nc(CCN3C(=O)c4ccccc4C3=O)cs2)cc1	2.0	-25.0	4.3	-32.7	25.1*	-9.7	3.2	5.0
OCC1(Cc2ccc(Cl)cc2)CCN(Cc2ccccc2F)CC1	-1.7	-29.2	nt	-27.2	12.9	-2.7	nt	nt
COCCOC(=O)c1c(NC(=O)CN2CCc3ccccc32)sc(C(N)=O)c1C	-0.8	-8.0	nt	6.2	nt	0.6	nt	nt
CCN(CC)S(=O)(=O)c1ccc(NC(=O)CSc2nnc(-c3cccc(OC)c3)n2C)cc1	-0.7	-6.8	3.4	25.9	-1.2	-0.6	nt	nt
O=C(COC(=O)CCC1CCCC1)Nc1ccccc1OC(F)F	1.0	-1.6	nt	-8.7	-2.1	2.8	nt	nt
C1=C(c2ccccc2)Nc2ccccc2N=C1c1ccccc1	0.5	-6.0	15.0	-19.0	24.9*	-28.9	18.3	10.2
CN1C(=O)c2c(sc3c2CCCC3)NC1c1ccccc1O (configuration not stated)	0.8	-4.6	0.6	-1.7	-2.9	-15.7	nt	nt
Cc1ccc(-n2ncc(C(=O)N3CCc4ccccc4C3)c2NC(=O)c2ccco2)cc1C	-0.9	-7.8	10.3	-40.7	21.7*	-7.2	2.2	8.5
COC(=O)c1ccc(Cn2cnc3c(cnn3-c3ccc(F)cc3)c2=O)o1	1.1	-30.7	7.6	-32.0	7.0	-16.6	nt	nt
Cc1ccc(-c2ccc(C(=O)O)[nH]2)cc1	-1.6	-43.3	11.3	-39.2	28.1*	3.1	7.3	7.6
CCCc1cc(C(=O)OC)c(NC(=O)c2cc(C)on2)s1	-2.1	8.4	2.3	-20.3	20.4*	-16.9	7.8	4.9
O=C(Cc1ccccc1)Nc1ccccc1N1CCN(c2ccccc2)CC1	0.9	10.0	14.2	10.3	22.4*	-0.3	8.4	9.0
N[C@@H](Cc1cc(I)c(Oc2ccc(O)c(I)c2)c(I)c1)C(=O)O	3.9	8.8	4.2	12.2	58.8*!	1.2	-2.7	1.9
Cc1ccc(S(=O)(=O)n2nc(C)cc2N)cc1	0.8	-19.6	nt	7.7	1.8	-13.9	nt	nt
CCN(CC)CCn1c(SCC(=O)Nc2ccc(F)cc2)nc2c(sc3ccccc32)c1=O	-0.5	-24.7	nt	-55.2	34.6*	-3.8	14.9	28.8*
CCCCn1c(SCC(=O)N2CCC(C)CC2)nc2ccsc2c1=O	0.2	-18.9	16.8	20.8	20.8*	-3.8	13.2	3.7
C=CCNCCOc1c(C)cc(C)cc1Cl	0.4	13.6	8.1	-21.2	11.0	-15.7	nt	nt
CC1(C)C(CSc2nc3ccccc3[nH]2)C1(Cl)Cl (configuration not stated)	-1.0	-82.0	nt	-45.8	91.8*	-7.9	90.0*	110.4*
Cc1cc(C)nc(N2CCCC(C(=O)Nc3ccc4c(c3)OCO4)C2)n1 (configuration not stated)	-0.3	-20.6	2.6	-14.8	9.8	6.5	nt	nt
COc1cc2cc(C(=O)O)n(C)c2c(OC)c1OC	1.7	3.4	8.4	-12.2	25.3*	-13.6	3.5	3.4
COc1ccccc1N1CCN(C(=O)C2c3ccccc3Oc3ccccc32)CC1	0.2	4.4	14.3	1.8	22.8*	15.8	7.2	12.1
